pIC50: −log10 of the molar value. Active and inactive are the calls of the source. No cut-off for these calls is given here.
Columns and labels:
[1] = Inhibition of trypsin
Summary of the method: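 Trypsin (0.0023 mg/mL final, 2.75 BAEE U) was added to 0.45 mM BAEE in 64 mM NaH2PO4 pH 7.6 at 25 °C. Compound was premixed with substrate from a 1:2 EtOH dilution series (final 4.5 × 10-4 to 6.8 × 10^-6 M), against an EtOH blank. N-benzoyl-L-arginine formation was read at 253 nm for 5 min, and the 0.5–2 min interval was analyzed.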

[2] = Inhibition of trypsin at 10 uM
[3] = Inhibition of chymotrypsin at 10 uM
[4] = Inhibition of chymotrypsin
Summary of the method: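 Spectrophotometric assay: 0.0025 mg/mL chymotrypsin (0.0086 U) with 0.53 mM BTEE in 38 mM Tris-HCl pH 7.8, 53 mM CaCl2, 0.5 mM HCl and 32% MeOH at 25 °C. Inhibitor (from MeOH dilutions, final 6.25 × 10-5 to 7.5 × 10^-9 M) was equilibrated with substrate before enzyme addition. Absorbance at 256 nm was followed for 5 min, and the 0.5–1.5 min interval was analyzed.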

NCI-H460 = test: Cytotoxicity against human H460 cells; type: functional, cell-based
[5] = Cytotoxicity against mouse Neuro2a cells; type: functional, cell-based; settings: N2a
Plasmodium falciparum = test: Antiparasitic activity against chloroquine-resistant Plasmodium falciparum W2 in microfluorimetric assay; type: functional, organism-based
Trypanosoma cruzi = test: Antiparasitic activity against Trypanosoma cruzi C4 clone; type: functional, organism-based
Leishmania donovani = test: Antiparasitic activity against Leishmania donovani LD-1S/MHOM/SD/00-strain 1S; type: functional, organism-based

| SMILES | pIC50 [1] | Activity [2] | Activity [3] | also measured |
| --- | --- | --- | --- | --- |
| CC(C)C[C@@H](NC(=O)[C@H](O)COS(=O)(=O)O)C(=O)N[C@@H]1C(=O)N[C@@H](CCCNC(=N)N)C(=O)N[C@H]2CC[C@@H](O)N(C2=O)[C@@H](CC(C)C)C(=O)N(C)[C@@H](Cc2ccc(O)cc2)C(=O)N[C@@H](C(C)C)C(=O)O[C@@H]1C | 8.02 | – | – | – |
| CC(C)[C@H](NC(=O)[C@@H](C)NC(=O)[C@H](CCCc1ccc(O)cc1)NC(=O)[C@H](O)CO)C(=O)N[C@@H]1C(=O)N[C@@H](CCc2ccc(O)cc2)C(=O)N[C@H]2CC[C@@H](O)N(C2=O)[C@@H]([C@@H](C)O)C(=O)N(C)[C@@H](Cc2ccc(O)c(Br)c2)C(=O)N[C@@H](C(C)C)C(=O)O[C@@H]1C | – | inactive | inactive | – |
| CCC(=O)N[C@@H](CCC(N)=O)C(=O)N1CC(C)[C@@H]2OC(=O)[C@H]([C@@H](C)CC)NC(=O)[C@H](Cc3ccc(O)cc3)N(C)C(=O)[C@H]([C@@H](C)CC)N3C(=O)[C@H](CC[C@H]3O)NC(=O)[C@H](CC(C)C)NC(=O)[C@H]21 (stereo partly drawn) | – | inactive | inactive | – |
| CCCC(=O)N[C@@H](CC(C)C)C(=O)N[C@@H](CCC(=O)O)C(=O)N[C@@H]1C(=O)N[C@@H](Cc2ccc(O)cc2)C(=O)N[C@H]2CC[C@@H](O)N(C2=O)[C@@H](C(C)C)C(=O)N(C)[C@@H](Cc2ccccc2)C(=O)N[C@@H]([C@@H](C)CC)C(=O)O[C@@H]1C | – | inactive | inactive | – |
| CCCC(=O)N[C@@H](Cc1ccccc1)C(=O)N[C@@H](CCC(=O)O)C(=O)N[C@@H]1C(=O)N[C@@H](CCC(=O)O)C(=O)N[C@H]2CC[C@@H](O)N(C2=O)[C@@H](C(C)C)C(=O)N(C)[C@@H](Cc2ccccc2)C(=O)N[C@@H]([C@@H](C)CC)C(=O)O[C@@H]1C | – | inactive | inactive | – |
| CC[C@H](C)[C@@H]1NC(=O)[C@H](Cc2ccc(OC)cc2)N(C)C(=O)[C@H]([C@@H](C)O)N2C(=O)[C@H](CC[C@H]2O)NC(=O)[C@H](CC(C)C)NC(=O)[C@@H](NC(=O)[C@H](CCC(N)=O)NC(=O)[C@@H]2CCC(=O)N2)[C@@H](C)OC1=O | – | inactive | inactive | – |
| CC[C@H](C)[C@@H]1NC(=O)[C@H](Cc2ccc(O)cc2)N(C)C(=O)[C@H]([C@@H](C)CC)N2C(=O)C(CCC2O)NC(=O)[C@H](CC(C)C)NC(=O)[C@@H]2C(OC1=O)C(C)CN2C(=O)[C@H](CCC(N)=O)NC(C)=O (stereo in doubt; form 2) | – | inactive | inactive | – |
| CC[C@H](C)[C@@H]1NC(=O)[C@H](Cc2ccccc2)N(C)C(=O)[C@H]([C@@H](C)CC)N2C(=O)[C@H](CC[C@H]2O)NC(=O)[C@H](CCCNC(=N)N)NC(=O)[C@@H](NC(=O)[C@H](O)COS(=O)(=O)O)[C@@H](C)OC1=O [CYANOPEPTOLIN S] | 6.62 | – | – | – |
| CC(C)[C@@H]1NC(=O)[C@H](Cc2ccc(O)cc2)N(C)C(=O)[C@H](Cc2ccccc2)N2C(=O)[C@H](CC[C@H]2O)NC(=O)[C@H](CCCNC(=N)N)NC(=O)[C@@H](NC(=O)[C@@H](O)COS(=O)(=O)O)[C@@H](C)OC1=O [MICROPEPTIN 90] | 5.68 | – | inactive | – |
| CCCCCCCC(=O)N[C@@H](CCC(=O)O)C(=O)N[C@@H]1C(=O)N[C@@H](CCCCN)C(=O)N[C@H]2CC[C@@H](O)N(C2=O)[C@@H](CC(C)C)C(=O)N(C)[C@@H](Cc2ccc(O)cc2)C(=O)N[C@@H](C(C)C)C(=O)O[C@@H]1C [MICROPEPTIN A] | 7.15 | – | inactive | – |
| CCCCCC(=O)N[C@@H](CCC(=O)O)C(=O)N[C@@H]1C(=O)N[C@@H](CCCNC(=N)N)C(=O)N[C@H]2CC[C@@H](O)N(C2=O)[C@@H](CC(C)C)C(=O)N(C)[C@@H](Cc2ccc(O)cc2)C(=O)N[C@@H](C(C)C)C(=O)O[C@@H]1C [MICROPEPTIN B] | 6.59 | – | inactive | – |
| CC[C@H](C)[C@@H]1NC(=O)[C@H](Cc2ccc(O)cc2)N(C)C(=O)[C@H](Cc2ccccc2)N2C(=O)[C@H](CC[C@H]2O)NC(=O)[C@H](CCCNC(=N)N)NC(=O)[C@@H](NC(=O)[C@H](CC(=O)O)NC(C)=O)[C@@H](C)OC1=O [MICROPEPTIN E1964] | 5.36 | – | inactive | – |
| CCCC(=O)N[C@@H](CC(=O)O)C(=O)N[C@@H]1C(=O)N[C@@H](CCCNC(=N)N)C(=O)N[C@H]2CC[C@@H](O)N(C2=O)[C@@H](Cc2ccccc2)C(=O)N(C)[C@@H](Cc2ccc(O)cc2)C(=O)N[C@@H]([C@@H](C)CC)C(=O)O[C@@H]1C [MICROPEPTIN EI992] | 5.42 | – | inactive | – |
| CCCCCC(=O)N[C@@H](CC(=O)O)C(=O)N[C@@H]1C(=O)N[C@@H](CCCCN)C(=O)N[C@H]2CC[C@@H](O)N(C2=O)[C@@H]([C@@H](C)CC)C(=O)N(C)[C@@H](Cc2ccc(O)cc2)C(=O)N[C@@H](C(C)C)C(=O)O[C@@H]1C [MICROPEPTIN SD944] | 5.07 | – | inactive | – |
| CCCCCC(=O)N[C@@H](CC(=O)O)C(=O)N[C@@H]1C(=O)N[C@@H](CCCNC(=N)N)C(=O)N[C@H]2CC[C@@H](O)N(C2=O)[C@@H]([C@@H](C)CC)C(=O)N(C)[C@@H](CC(=O)c2ccccc2N)C(=O)N[C@@H](C(C)C)C(=O)O[C@@H]1C [MICROPEPTIN SD999] | 5.40 | – | inactive | – |
| CCCCCC(=O)N[C@@H](CC(=O)O)C(=O)N[C@@H]1C(=O)N[C@@H](CCCNC(=N)N)C(=O)N[C@H]2CC[C@@H](O)N(C2=O)[C@@H]([C@@H](C)CC)C(=O)N(C)[C@@H](Cc2c[nH]c3ccccc23)C(=O)N[C@@H](C(C)C)C(=O)O[C@@H]1C [MICROPEPTIN SF995] | 6.70 | – | inactive | – |
| CCCCCC(=O)N[C@@H](CCC(=O)O)C(=O)N[C@@H]1C(=O)N[C@@H](CCCCN)C(=O)N[C@H]2CC[C@@H](O)N(C2=O)[C@@H](Cc2ccccc2)C(=O)N(C)[C@@H](Cc2c[nH]c3ccccc23)C(=O)N[C@@H](C(C)C)C(=O)O[C@@H]1C [MICROPEPTIN T2] | 7.00 | – | inactive | – |
| CC[C@H](C)[C@@H]1NC(=O)[C@H](Cc2ccc(O)cc2)N(C)C(=O)[C@H](CC(C)C)N2C(=O)[C@H](CC[C@H]2OC)NC(=O)[C@H](CC(C)C)NC(=O)[C@@H]2[C@@H](OC1=O)C(C)CN2C(=O)[C@H](CCC(N)=O)NC(C)=O (stereo partly drawn) [NOSTOPEPTIN F] | – | inactive | – | pIC50 [4]: 5.42 |
| CC[C@H](C)[C@@H]1NC(=O)[C@H](Cc2ccc(OC)cc2)N(C)C(=O)[C@H](CC(C)C)N2C(=O)[C@H](CC[C@H]2O)NC(=O)[C@H](CC(C)C)NC(=O)[C@@H]2[C@@H](OC1=O)C(C)CN2C(=O)[C@H](CCC(N)=O)NC(C)=O (stereo partly drawn) [NOSTOPEPTIN I] | – | inactive | – | pIC50 [4]: 5.46 |
| CC[C@H](C)[C@@H]1NC(=O)[C@H](Cc2ccc(OC)cc2)N(C)C(=O)[C@H](CC(C)C)N2C(=O)[C@H](CC[C@H]2OC)NC(=O)[C@H](CC(C)C)NC(=O)[C@@H]2[C@@H](OC1=O)C(C)CN2C(=O)[C@H](CCC(N)=O)NC(C)=O (stereo partly drawn) [NOSTOPEPTIN J] | – | inactive | – | pIC50 [4]: 5.49 |
| CC[C@@H](C)[C@@H]1NC(=O)[C@H](Cc2ccc(OC)cc2)N(C)C(=O)[C@H]([C@@H](C)CC)N2C(=O)[C@H](CC[C@H]2O)NC(=O)[C@H](CCc2ccc(O)cc2)NC(=O)[C@@H](NC(=O)[C@H](CCc2ccc(O)cc2)NC(=O)[C@@H](COS(=O)(=O)O)OC)[C@@H](C)OC1=O [OSCILLAPEPTIN A] | – | inactive | – | pIC50 [4]: 5.72 |
| CC[C@@H](C)[C@@H]1NC(=O)[C@H](Cc2ccccc2)N(C)C(=O)[C@H]([C@@H](C)CC)N2C(=O)[C@H](CC[C@H]2O)NC(=O)[C@H](CCCCN)NC(=O)[C@@H](NC(=O)[C@@H](CCc2ccccc2)NC(=O)[C@@H](COS(=O)(=O)O)OC)[C@@H](C)OC1=O [OSCILLAPEPTIN F] | 6.74 | – | inactive | – |
| CC[C@H](C)[C@@H]1NC(=O)[C@H](Cc2ccc(OC)cc2)N(C)C(=O)[C@H]([C@@H](C)O)N2C(=O)[C@H](CC[C@H]2O)NC(=O)[C@H](CC(C)C)NC(=O)[C@@H](NC(=O)[C@H](CCC(N)=O)NC(=O)[C@@H](NC(=O)[C@@H](O)CO)C(C)C)[C@@H](C)OC1=O [PLANKTOPEPTIN BL1061] | – | inactive | – | pIC50 [4]: 5.68 |
| CC[C@H](C)[C@@H]1NC(=O)[C@H](Cc2ccc(OC)cc2)N(C)C(=O)[C@H]([C@@H](C)O)N2C(=O)[C@H](CC[C@H]2O)NC(=O)[C@H](CC(C)C)NC(=O)[C@@H](NC(=O)[C@H](CCC(N)=O)NC(=O)[C@H](CCc2ccc(O)cc2)NC(=O)[C@@H](O)CO)[C@@H](C)OC1=O [PLANKTOPEPTIN BL1125] | – | inactive | – | pIC50 [4]: 6.10 |
| CCCC(=O)N[C@@H](CCC(N)=O)C(=O)N[C@@H]1C(=O)N[C@@H](CCCNC(N)=O)C(=O)N[C@H]2CC[C@@H](O)N(C2=O)[C@@H]([C@@H](C)CC)C(=O)N(C)[C@@H](Cc2ccc(OC)c(Br)c2)C(=O)N[C@@H](C(C)C)C(=O)O[C@@H]1C [SYMPLOCAMIDE A] | 4.10 | – | – | pIC50 [4]: 6.42; pIC50 (NCI-H460): 7.40; pIC50 [5]: 7.54; pIC50 (Plasmodium falciparum): 6.02; pIC50 (Trypanosoma cruzi): < 5.02; pIC50 (Leishmania donovani): < 5.02 |

Reference: ChEMBL document CHEMBL1143074, “Symplocamide A, a potent cytotoxin and chymotrypsin inhibitor from the marine Cyanobacterium Symploca sp” (J Nat Prod, 2008)
